Reference: ChEMBL document CHEMBL5303300, “EUbOPEN Chemogenomics Library - Multiplex” (2023)
Where “and” joins values, the source holds several entries; their conditions need not be identical. Identical values can stand only once.

Key:
Fibroblast = test: Multiplex assay against human fibroblast; assay type: toxicity, cell-based; conditions: number of replicates 2
In short: (§1)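 Compound was added to live cells that had been stained at seeding with Hoechst33342, BioTracker Green Microtubule Cytoskeleton Dye, MitoTracker Red and Annexin V Alexa Fluor 680, and imaging followed on a CQ1 microscope at 37°C and 5% CO2. CellPathfinder machine-learning gating divided cells into Hoechst high-intensity objects or normal cells, normal cells into healthy, pyknosed or fragmented nuclei, and pyknosed cells into mitotic or apoptotic. Tubulin, mitochondrial-mass and membrane-permeability phenotypes are per cents of healthy-nucleus cells.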

HEK-293T = test: Multiplex assay against HEK293T; assay type: toxicity, cell-based; conditions: human, number of replicates 2; in short: as §1
[1] = 12 h, 1 µM, compound concentration 1 uM
[2] = 12 h, 10 µM, compound concentration 10 uM
[3] = 24 h, 1 µM, compound concentration 1 uM
[4] = 24 h, 10 µM, compound concentration 10 uM
[5] = 48 h, 1 µM, compound concentration 1 uM
[6] = 48 h, 10 µM, compound concentration 10 uM

Cc1cc(-c2cnc(N)c3c(-c4ccc5scnc5c4)csc23)n(C)n1
Population Apoptotic (%) (Fibroblast; [1]): 48% and 40% | Population Fragmented Nuclei (%) (Fibroblast; [1]): 9% and 10% | Population Healthy Nuclei (%) (Fibroblast; [1]): 77% and 62% | Population Hoechst High Intensity Objects (%) (Fibroblast; [1]): 0% | Population Membrane Permeable-Phenotype (%) (Fibroblast; [1]): 4% and 10% | Population Mitochondria Different-Phenotype (%) (Fibroblast; [1]): 0% and 2% | Population Mitotic Cells (%) (Fibroblast; [1]): 51% and 60% | Population Normal (%) (Fibroblast; [1]): 100% | Population Pyknosed Nuclei (%) (Fibroblast; [1]): 12% and 26% | Population Tubulin-Different-Phenotype (%) (Fibroblast; [1]): 14% and 15% | Total Cell Count (Fibroblast; [1]): 224 and 187 | Population Apoptotic (%) (Fibroblast; [2]): 66% and 51% | Population Fragmented Nuclei (%) (Fibroblast; [2]): 23% | Population Healthy Nuclei (%) (Fibroblast; [2]): 61% and 62% | Population Hoechst High Intensity Objects (%) (Fibroblast; [2]): 0% | Population Membrane Permeable-Phenotype (%) (Fibroblast; [2]): 12% and 20% | Population Mitochondria Different-Phenotype (%) (Fibroblast; [2]): 2% and 0% | Population Mitotic Cells (%) (Fibroblast; [2]): 33% and 48% | Population Normal (%) (Fibroblast; [2]): 99% and 100% | Population Pyknosed Nuclei (%) (Fibroblast; [2]): 15% and 14% | Population Tubulin-Different-Phenotype (%) (Fibroblast; [2]): 76% and 56% | Total Cell Count (Fibroblast; [2]): 240 and 224 | Population Apoptotic (%) (Fibroblast; [3]): 50% and 60% | Population Fragmented Nuclei (%) (Fibroblast; [3]): 13% and 10% | Population Healthy Nuclei (%) (Fibroblast; [3]): 75% and 64% | Population Hoechst High Intensity Objects (%) (Fibroblast; [3]): 0% | Population Membrane Permeable-Phenotype (%) (Fibroblast; [3]): 1% and 6% | Population Mitochondria Different-Phenotype (%) (Fibroblast; [3]): 0% and 3% | Population Mitotic Cells (%) (Fibroblast; [3]): 50% and 39% | Population Normal (%) (Fibroblast; [3]): 100% | Population Pyknosed Nuclei (%) (Fibroblast; [3]): 11% and 25% | Population Tubulin-Different-Phenotype (%) (Fibroblast; [3]): 10% and 13% | Total Cell Count (Fibroblast; [3]): 253 and 187 | Population Apoptotic (%) (Fibroblast; [4]): 68% and 59% | Population Fragmented Nuclei (%) (Fibroblast; [4]): 27% | Population Healthy Nuclei (%) (Fibroblast; [4]): 62% and 60% | Population Hoechst High Intensity Objects (%) (Fibroblast; [4]): 0% | Population Membrane Permeable-Phenotype (%) (Fibroblast; [4]): 10% and 15% | Population Mitochondria Different-Phenotype (%) (Fibroblast; [4]): 1% | Population Mitotic Cells (%) (Fibroblast; [4]): 32% and 40% | Population Normal (%) (Fibroblast; [4]): 100% | Population Pyknosed Nuclei (%) (Fibroblast; [4]): 9% and 12% | Population Tubulin-Different-Phenotype (%) (Fibroblast; [4]): 74% and 46% | Total Cell Count (Fibroblast; [4]): 254 and 259 | Population Apoptotic (%) (Fibroblast; [5]): 71% and 61% | Population Fragmented Nuclei (%) (Fibroblast; [5]): 10% and 14% | Population Healthy Nuclei (%) (Fibroblast; [5]): 83% and 67% | Population Hoechst High Intensity Objects (%) (Fibroblast; [5]): 0% | Population Membrane Permeable-Phenotype (%) (Fibroblast; [5]): 4% and 9% | Population Mitochondria Different-Phenotype (%) (Fibroblast; [5]): 1% and 3% | Population Mitotic Cells (%) (Fibroblast; [5]): 28% and 38% | Population Normal (%) (Fibroblast; [5]): 100% | Population Pyknosed Nuclei (%) (Fibroblast; [5]): 6% and 17% | Population Tubulin-Different-Phenotype (%) (Fibroblast; [5]): 8% and 13% | Total Cell Count (Fibroblast; [5]): 221 and 189 | Population Apoptotic (%) (Fibroblast; [6]): 66% and 72% | Population Fragmented Nuclei (%) (Fibroblast; [6]): 31% and 29% | Population Healthy Nuclei (%) (Fibroblast; [6]): 59% and 61% | Population Hoechst High Intensity Objects (%) (Fibroblast; [6]): 0% | Population Membrane Permeable-Phenotype (%) (Fibroblast; [6]): 6% and 9% | Population Mitochondria Different-Phenotype (%) (Fibroblast; [6]): 1% | Population Mitotic Cells (%) (Fibroblast; [6]): 33% and 27% | Population Normal (%) (Fibroblast; [6]): 100% | Population Pyknosed Nuclei (%) (Fibroblast; [6]): 9% and 8% | Population Tubulin-Different-Phenotype (%) (Fibroblast; [6]): 71% and 54% | Total Cell Count (Fibroblast; [6]): 257 and 251 | Population Apoptotic (%) (HEK-293T; [1]): 53% and 52% | Population Fragmented Nuclei (%) (HEK-293T; [1]): 5% and 2% | Population Healthy Nuclei (%) (HEK-293T; [1]): 81% and 85% | Population Hoechst High Intensity Objects (%) (HEK-293T; [1]): 7% and 6% | Population Membrane Permeable-Phenotype (%) (HEK-293T; [1]): 3% and 1% | Population Mitochondria Different-Phenotype (%) (HEK-293T; [1]): 21% and 11% | Population Mitotic Cells (%) (HEK-293T; [1]): 46% and 47% | Population Normal (%) (HEK-293T; [1]): 92% and 93% | Population Pyknosed Nuclei (%) (HEK-293T; [1]): 13% and 11% | Population Tubulin-Different-Phenotype (%) (HEK-293T; [1]): 61% and 56% | Total Cell Count (HEK-293T; [1]): 648 and 641 | Population Apoptotic (%) (HEK-293T; [2]): 45% and 68% | Population Fragmented Nuclei (%) (HEK-293T; [2]): 4% and 3% | Population Healthy Nuclei (%) (HEK-293T; [2]): 77% and 84% | Population Hoechst High Intensity Objects (%) (HEK-293T; [2]): 17% and 13% | Population Membrane Permeable-Phenotype (%) (HEK-293T; [2]): 4% and 2% | Population Mitochondria Different-Phenotype (%) (HEK-293T; [2]): 59% and 57% | Population Mitotic Cells (%) (HEK-293T; [2]): 54% and 31% | Population Normal (%) (HEK-293T; [2]): 82% and 86% | Population Pyknosed Nuclei (%) (HEK-293T; [2]): 17% and 12% | Population Tubulin-Different-Phenotype (%) (HEK-293T; [2]): 92% and 91% | Total Cell Count (HEK-293T; [2]): 429 and 378 | Population Apoptotic (%) (HEK-293T; [3]): 49% and 53% | Population Fragmented Nuclei (%) (HEK-293T; [3]): 7% and 6% | Population Healthy Nuclei (%) (HEK-293T; [3]): 85% and 86% | Population Hoechst High Intensity Objects (%) (HEK-293T; [3]): 8% and 9% | Population Membrane Permeable-Phenotype (%) (HEK-293T; [3]): 3% and 1% | Population Mitochondria Different-Phenotype (%) (HEK-293T; [3]): 10% and 4% | Population Mitotic Cells (%) (HEK-293T; [3]): 50% and 46%
